According to ChEMBL document CHEMBL1159336, “Nodulisporic acids C, C1, and C2: a series of D-ring-opened nodulisporic acids from the fungus Nodulisporium sp” (2003):

How the values were obtained:
Type in all cases: functional
[1] = test system: Aedes aegypti; assay: Insecticidal activity against Aedes aegypti
In short: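 Mosquito larvae were exposed to test compounds and killing was scored. Activity is reported as the LD90 in ng/mL.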

[2] = test system: Lucilia sericata; assay: Insecticidal activity against Lucilia sericata
In short: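 Blowfly larvae were exposed to test compounds and killing was scored. Activity is reported as the LD90 in ng/mL.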

[3] = test system: Ctenocephalides felis; assay: Insecticidal activity against Ctenocephalides felis

Q: Which results are given for IVERMECTIN?
A: LD90 [1]: 5 ng/mL; LD90 [2]: 40 ng/mL; LD90 [3]: 10 µg/mL

Q: What does the source list for CC(C)=CCc1c2c(cc3c4c([nH]c13)[C@@]1(C)[C@@H](CC[C@H]3[C@](C)(/C=C/C=C(\C)C(=O)[O-])[C@@H](O)CC[C@@]31C)C4)C1=CC(C)(C)OC(C)(C)[C@H]1[C@@H]2O.[Na+] [NODULISPORIC ACID C SODIUM]?
A: LD90 [1]: 10000 ng/mL; LD90 [2]: 10500 ng/mL; LD90 [3]: 10 µg/mL

Q: How did the LD90 [1] turn out when C=C(C)[C@H]1C(=O)c2c3c(cc4c5c(n1c24)[C@@]1(C)[C@@H](CC[C@@H]2[C@]1(C)CC[C@]1(O)O[C@H](C(O)C(C)C(=O)O)C[C@@]21C)C5)C1=CC(C)(C)OC(C)(C)[C@H]1[C@@H]3O (stereo not given in full) [NODULISPORIC ACID A2] was run?
A: Its LD90 is 800 ng/mL.

Q: What about the LD90 [2] of the same compound?
A: The LD90 was 600 ng/mL.

Q: And the LD90 [3]?
A: Its LD90 is 10 µg/mL.

Q: For CN1C(=O)[C@]23C[C@H]4C(C)(C)[C@@]5(C[C@@]41CN2CC[C@@]3(C)O)C(=O)Nc1cc2c(cc15)OC(C)(C)C=CO2 [PARAHERQUAMIDE], which LD90 [1] is on record?
A: The LD90 was 50000 ng/mL.

Q: What about the LD90 [2] of the same compound?
A: Its LD90 is 50000 ng/mL.

Q: And the LD90 [3]?
A: Its LD90 is >100 µg/mL.

Q: CC(C)=CCc1c2c(cc3c4c([nH]c13)[C@@]1(C)[C@@H](CC[C@@H]3[C@]1(C)CC[C@]1(O)O[C@H](/C=C(\C)C(=O)[O-])C[C@@]31C)C4)C1=CC(C)(C)OC(C)(C)[C@H]1[C@@H]2O.[Na+] [NODULISPORIC ACID C1] was tested. Which LD90 [3] did it give?
A: The LD90 was >100 µg/mL.

Q: CC(C)=CCc1c2c(cc3c4c([nH]c13)[C@@]1(C)[C@@H](CC[C@@H]3[C@]1(C)CC[C@]1(O)O[C@H]([C@H](O)[C@H](C)C(=O)[O-])C[C@@]31C)C4)C1=CC(C)(C)OC(C)(C)[C@H]1[C@@H]2O.[Na+] was tested. Which LD90 [3] did it give?
A: Its LD90 is >100 µg/mL.

Q: How did the LD90 [1] turn out when C=C(C)[C@H]1C(=O)c2c3c(cc4c5c(n1c24)[C@@]1(C)[C@@H](CC[C@@H]2[C@]1(C)CC[C@]1(O)O[C@H](/C=C(\C)C(=O)O)C[C@@]21C)C5)C1=CC(C)(C)OC(C)(C)[C@H]1[C@@H]3O [NODULISPORIC ACID A1] was run?
A: Its LD90 is 200 ng/mL.

Q: And the LD90 [2]?
A: The LD90 was 300 ng/mL.

Q: And the LD90 [3]?
A: Its LD90 is 5 µg/mL.

Q: How did the LD90 [1] turn out when C=C(C)[C@H]1C(=O)c2c3c(cc4c5c(n1c24)[C@@]1(C)C(CC[C@H]2[C@](C)(/C=C/C=C(\C)C(=O)O)[C@@H](O)CC[C@@]21C)C5)C1=CC(C)(C)OC(C)(C)C1[C@@H]3O (stereo not given in full) [NOD ACID A] was run?
A: Its LD90 is 500 ng/mL.

Q: And the LD90 [2]?
A: The LD90 was 300 ng/mL.

Q: And the LD90 [3]?
A: The LD90 was 1 µg/mL.
